Laboratory results taken from ChEMBL document CHEMBL1124866, “Synthesis and activity of NAcSerAspLysPro analogues on cellular interactions between T-cell and erythrocytes in rosette formation” (1990).
Active and inactive are the calls of the source. No cut-off for these calls is given here. Square brackets hold non-standard residues; d marks the D form. Peptide text beside a SMILES is read from it. Orn = NCCC[C@H](N)C(=O)O

Legend:
Jurkat [1] = assay: (§1) Activity on rosetting of jurkat T-cells with SRBC at the concentration of 10e-3 M; assay type: functional, Homo sapiens
Jurkat [2] = assay: Activity on rosetting of jurkat T-cells with SRBC at the concentration of 10e-6 M; Not significant; assay type: functional, cell-based; settings: Homo sapiens
Jurkat [3] = assay: Activity on rosetting of jurkat T-cells with SRBC at the concentration of 10e-8 M; Not significant; assay type: functional, cell-based; settings: Homo sapiens, at 0.01 µM
In short: (§2)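 Jurkat T lymphoma cells kept in RPMI 1640 with 10% heat-inactivated FCS, washed three times before use; SRBC washed three times. Jurkat cells (2 × 10^6 cells/mL, 2.10⁵ cells) preincubated with peptide in RPMI for 10 min at 4 °C. SRBC (2 × 10^8 cells/mL) added, centrifuged 5 min at 200g, held overnight at 4 °C. Rosettes (three erythrocytes per lymphocyte) counted blind by hemocytometer; three experiments in quadruplicate; % inhibition.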

Jurkat [4] = assay: (§3) Activity on rosetting of jurkat T-cells with SRBC at the concentration of 10e-8 M; assay type: functional, Homo sapiens
Jurkat [5] = assay: Activity on rosetting of jurkat T-cells with SRBC at the concentration of 10e-11 M; Not significant; assay type: functional, cell-based; settings: Homo sapiens, at 10 pM; in short: as §2
Jurkat [6] = assay: Activity on rosetting of jurkat T-cells with SRBC at the concentration of 0 M; assay type: functional, Homo sapiens
Jurkat [7] = assay: (§4) Activity on rosetting of jurkat T-cells with SRBC at the concentration of 10e-10 M; assay type: functional, Homo sapiens
Jurkat [8] = assay: (§5) Activity on rosetting of jurkat T-cells with SRBC at the concentration of 10e-6 M; assay type: functional, Homo sapiens
Jurkat [9] = assay: Activity on rosetting of jurkat T-cells with SRBC at the concentration of 10e-4 M; Not significant; assay type: functional, cell-based; settings: Homo sapiens
Jurkat [10] = assay: (§6) Activity on rosetting of jurkat T-cells with SRBC at the concentration of 10e-5 M; assay type: functional, Homo sapiens
Jurkat [11] = assay: Activity on rosetting of jurkat T-cells with SRBC at the concentration of 10e-5 M; Not significant; assay type: functional, cell-based; settings: Homo sapiens
Jurkat [12] = assay: Activity on rosetting of jurkat T-cells with SRBC at the concentration of 10e-7 M; Not significant; assay type: functional, cell-based; settings: Homo sapiens, at 0.1 µM; in short: as §2
Jurkat [13] = assay: Activity on rosetting of jurkat T-cells with SRBC at the concentration of 10e-9 M; Not significant; assay type: functional, cell-based; settings: Homo sapiens, at 0.001 µM; in short: as §2
Jurkat [14] = assay: (§7) Activity on rosetting of jurkat T-cells with SRBC at the concentration of 10e-11 M; assay type: functional, Homo sapiens
Jurkat [15] = assay: (§8) Activity on rosetting of jurkat T-cells with SRBC at the concentration of 10e-7 M; assay type: functional, Homo sapiens
Jurkat [16] = assay: Activity on rosetting of jurkat T-cells with SRBC at the concentration of 10e-3 M; Not significant; assay type: functional, cell-based; settings: Homo sapiens
Jurkat [17] = assay: Activity on rosetting of jurkat T-cells with SRBC at the concentration of 10e-10 M; Not significant; assay type: functional, cell-based; settings: Homo sapiens, at 0.0001 µM; in short: as §2
Jurkat [18] = assay: (§9) Activity on rosetting of jurkat T-cells with SRBC at the concentration of 10e-4 M; assay type: functional, Homo sapiens
Jurkat [19] = assay: (§10) Activity on rosetting of jurkat T-cells with SRBC at the concentration of 10e-9 M; assay type: functional, Homo sapiens
Jurkat [20] = assay: as §6; assay type: functional; settings: Homo sapiens
Jurkat [21] = assay: as §5; assay type: functional; settings: Homo sapiens
Jurkat [22] = assay: as §9; assay type: functional; settings: Homo sapiens
Jurkat [23] = assay: Activity on rosetting of jurkat T-cells with SRBC at the concentration of 10e-13 M; assay type: functional, Homo sapiens
Jurkat [24] = assay: Activity on rosetting of jurkat T-cells with SRBC at the concentration of 10e-14 M; assay type: functional, Homo sapiens
Jurkat [25] = assay: Activity on rosetting of jurkat T-cells with SRBC at the concentration of 10e-15 M; assay type: functional, Homo sapiens
Jurkat [26] = assay: Activity on rosetting of jurkat T-cells with SRBC at the concentration of 10e-12 M; assay type: functional, Homo sapiens
Jurkat [27] = assay: Activity on rosetting of jurkat T-cells with SRBC at the concentration of 10e-13 M; Not significant; assay type: functional, cell-based; settings: Homo sapiens
Jurkat [28] = assay: as §4; assay type: functional; settings: Homo sapiens
Jurkat [29] = assay: Activity on rosetting of jurkat T-cells with SRBC at the concentration of 10e-14 M; Not significant; assay type: functional, cell-based; settings: Homo sapiens
Jurkat [30] = assay: as §3; assay type: functional; settings: Homo sapiens
Jurkat [31] = assay: as §7; assay type: functional; settings: Homo sapiens
Jurkat [32] = assay: Activity on rosetting of jurkat T-cells with SRBC at the concentration of 10e-12 M; Not significant; assay type: functional, cell-based; settings: Homo sapiens
Jurkat [33] = assay: as §8; assay type: functional; settings: Homo sapiens
Jurkat [34] = assay: Activity on rosetting of jurkat T-cells with SRBC at the concentration of 10e-15 M; Not significant; assay type: functional, cell-based; settings: Homo sapiens
Jurkat [35] = assay: as §1; assay type: functional; settings: Homo sapiens
Jurkat [36] = assay: as §10; assay type: functional; settings: Homo sapiens

SMILES | inhibition (Jurkat [2]) | inhibition (Jurkat [3]) | No. of rosettes/100 Jurkat T cells (Jurkat [4]) | inhibition (Jurkat [5]) | No. of rosettes/100 Jurkat T cells (Jurkat [6]) | No. of rosettes/100 Jurkat T cells (Jurkat [7]) | No. of rosettes/100 Jurkat T cells (Jurkat [8]) | inhibition (Jurkat [9]) | No. of rosettes/100 Jurkat T cells (Jurkat [10]) | inhibition (Jurkat [11]) | inhibition (Jurkat [12]) | inhibition (Jurkat [13]) | No. of rosettes/100 Jurkat T cells (Jurkat [14]) | No. of rosettes/100 Jurkat T cells (Jurkat [15]) | inhibition (Jurkat [17]) | No. of rosettes/100 Jurkat T cells (Jurkat [18]) | No. of rosettes/100 Jurkat T cells (Jurkat [19]) | inhibition at 10 µM (Jurkat [20]) | inhibition at 1 µM (Jurkat [21]) | inhibition at 100 µM (Jurkat [22]) | further results
CC(=O)N[C@@H](CO)C(=O)N[C@H](CC(=O)O)C(=O)N[C@@H](CCCCN)C(=O)N1CCC[C@H]1C(=O)O | inactive | inactive | 47 | inactive | 51 | 43 | 42 | inactive | 49 | inactive | inactive | inactive | 57 | 47 | inactive | 48 | 51 |  |  |  | No. of rosettes/100 Jurkat T cells (Jurkat [1]): 48; inhibition (Jurkat [16]): inactive
CC(=O)N[C@@H](C)C(=O)N[C@@H](CC(=O)O)C(=O)N[C@@H](CCCCN)C(=O)N1CCC[C@H]1C(=O)O (Ac-ADKP-OH) | inactive | inactive | 63 | inactive | 60 | 56 | 59 | inactive | 57 | inactive | inactive | inactive | 56 | 59 | inactive | 54 | 64 |  |  |  | 
CC(=O)N[C@@H](CO)C(=O)N[C@@H](CC(=O)O)C(=O)N[C@@H](CCCN)C(=O)N1CCC[C@H]1C(=O)O (Ac-SD[Orn]P-OH) | inactive |  |  |  | 58 |  | 52 | inactive | 52 | inactive |  |  |  |  |  | 54 |  |  |  |  | 
CC(=O)N[C@@H](CO)C(=O)N[C@@H](CCC(=O)O)C(=O)N[C@@H](CCCCN)C(=O)N1CCC[C@H]1C(=O)O (Ac-SEKP-OH) |  | inactive | 42 | inactive | 47 | 46 | 35 |  | 29 |  | inactive | inactive | 45 | 41 | inactive |  | 43 | 37% | 25% |  | 
CC(=O)N[C@@H](CO)C(=O)N[C@@H](CC(=O)O)C(=O)O (Ac-Ser-Asp-OH) |  | inactive | 54 | inactive | 56 | 57 | 46 |  | 39 |  | inactive | inactive | 58 | 52 | inactive | 39 | 51 | 30% | 18% | 30% | 
NCCCC[C@H](NC(=O)[C@@H](N)CC(=O)O)C(=O)O (H-Asp-Lys-OH) |  | inactive | 58 |  | 56 |  |  | inactive | 56 | inactive |  |  |  |  |  | 53 |  |  |  |  | 
NCCCC[C@H](NC(=O)[C@@H](N)CC(=O)O)C(=O)N1CCC[C@H]1C(=O)O (H-Asp-Lys-Pro-OH) |  |  |  |  | 54 |  |  | inactive | 57 | inactive |  |  |  |  |  | 55 |  |  |  |  | 
NCCCC[C@H](NC(=O)[C@H](CC(=O)O)NC(=O)[C@@H](N)CO)C(=O)N1CCC[C@H]1C(=O)O (H-SDKP-OH) |  |  | 56 |  | 63 | 55 | 50 |  | 49 |  |  |  | 55 | 54 |  | 47 |  | 22% | 20% | 25% | No. of rosettes/100 Jurkat T cells (Jurkat [23]): 58; No. of rosettes/100 Jurkat T cells (Jurkat [24]): 61; No. of rosettes/100 Jurkat T cells (Jurkat [25]): 60; No. of rosettes/100 Jurkat T cells (Jurkat [26]): 59; inhibition (Jurkat [27]): inactive; inhibition at 0.0001 µM (Jurkat [28]): 13%; inhibition (Jurkat [29]): inactive; inhibition at 0.01 µM (Jurkat [30]): 11%; inhibition at 10 pM (Jurkat [31]): 13%; inhibition (Jurkat [32]): inactive; inhibition at 0.1 µM (Jurkat [33]): 14%; inhibition (Jurkat [34]): inactive
N[C@@H](CO)C(=O)N[C@@H](CC(=O)O)C(=O)O (H-Ser-Asp-OH) | inactive | inactive | 55 |  | 51 |  | 55 |  | 55 | inactive | inactive | inactive |  | 58 |  | 46 | 64 |  |  | 31% | 
CC(=O)N[C@@H](CO)C(=O)N[C@@H](CC(=O)O)C(=O)N[C@@H](CCCCN)C(=O)N1CCC[C@H]1C(=O)O (stereo in doubt; form 1) |  |  |  | inactive |  |  |  |  |  |  |  |  |  |  | inactive |  |  |  |  |  | 
CC(=O)N[C@@H](CO)C(=O)N[C@@H](CC(=O)O)C(=O)N[C@@H](CCCCN)C(=O)N1CCC[C@H]1C(=O)O (stereo in doubt; form 1) [GORALATIDE] |  |  | 41 |  | 62 | 63 | 37 |  | 32 |  |  |  | 58 | 40 |  | 33 | 48 | 48% | 40% | 48% | No. of rosettes/100 Jurkat T cells (Jurkat [1]): 32; inhibition at 1000 µM (Jurkat [35]): 48%; inhibition at 0.01 µM (Jurkat [30]): 34%; inhibition at 0.001 µM (Jurkat [36]): 21%; inhibition at 0.1 µM (Jurkat [33]): 35%
CC(=O)N[C@@H](CO)C(=O)N[C@@H](CC(=O)O)C(=O)N[C@@H](CCCCN)C(=O)N1CCC[C@H]1C(=O)O (stereo in doubt; form 2) | inactive | inactive |  |  |  |  |  | inactive |  | inactive | inactive |  |  |  | inactive |  |  |  |  |  | 
CC(=O)N[C@@H](CO)C(=O)N[C@@H](CC(=O)O)C(=O)N[C@@H](CCCCN)C(=O)N1CCC[C@H]1C(=O)O (stereo in doubt; form 2) [GORALATIDE] |  |  | 83 |  | 82 | 83 | 76 |  | 78 |  |  |  |  | 83 |  | 80 |  |  |  |  | 
